Activity calls are given as the source filed them. No cut-off for these calls is given here.
What was measured:
[1] = Inhibition of tRNA-induced Escherichia coli RNA polymerase mediated T-box riboswitch transcription readthrough assessed as overall transcription in presence of RTprb and dsDNA at 100 uM by fluorescence-monitored in vitro transcription assay
Summary of the method: (§1)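 In vitro transcription with 10 nM DNA template and 0.05 U/μL E. coli RNA polymerase sigma-saturated holoenzyme. Readout by 100 nM molecular beacon, with or without 30 nM tRNA and 100 μM ligand, at 28 °C. Readthrough = fluorescence at 6 h minus 0 min. Triplicates, unpaired t-test.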

[2] = Inhibition of tRNA-induced Escherichia coli RNA polymerase mediated T-box riboswitch transcription readthrough assessed as riboswitch function in presence of RTprb and dsDNA at 100 uM by fluorescence-monitored in vitro transcription assay; summary of the method: as §1
[3] = Binding affinity to 5'TAMRA-antiterminator RNA (unknown origin) assessed as structural changes by fluorescence-monitored ligand binding assay relative to bulge deletion AM
[4] = Effect on HEX-antiterminator RNA-DABCYL (unknown origin) thermal stability at 100 uM by measuring fluorescence by AriaMx Real-Time PCR system
Summary of the method: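 100 nM fluorophore–quencher 5′-HEX-AM-3′-DABCYL with 100 μM ligand in 10 mM sodium phosphate, 0.01 mM EDTA, pH 6.5, 5% DMSO. Fluorescence read (ex 535 nm / em 555 nm) while heating 40–90 °C. Tm taken from the first derivative of the raw data.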

[5] = Induction of tRNA-5'TAMRA-antiterminator RNA (unknown origin) complex disruption using fluorescently-labeled AM at 100 uM by fluorescence anisotropy monitored complex disruption assay
Summary of the method: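 Fluorescence anisotropy of 100 nM 5′-TAMRA-AM with 2.5 μM tRNA and 100 μM ligand (n = 3). Controls were AM alone (r−) and AM plus tRNA (r+), run in replicate. Significance assessed by unpaired t-test.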

[6] = tested on: T-box riboswitch antiterminator RNA (Bacillus subtilis); experiment: Binding affinity to 5'TAMRA antiterminator C11U RNA (unknown origin) assessed as structural changes by fluorescence-monitored ligand binding assay relative to bulge deletion AM

Row | Compound | inhibition [1] | inhibition [2] | Activity [3] | Activity [4] | Activity [5] | Activity [6]
1 | O=C(Cc1ccccc1)OC[C@@H]1OC(=O)N[C@H]1CN1CCN(c2ccccc2)CC1 | inactive | Active |  |  |  | 
2 | CC(=O)c1ccc(NC(=O)OC[C@@H]2OC(=O)N3CCc4c(-c5ccccc5)nnn4C[C@@H]23)cc1 | inactive | Active | Active | inactive | -20% | Active
3 | O=C(Cc1ccccc1)OC[C@H]1OC(=O)N[C@@H]1CN1CCN(c2ccccc2)CC1 | inactive | Active |  |  |  | 
4 | CC(=O)c1ccc(NC(=O)OC[C@H]2OC(=O)N[C@@H]2CN2CCN(c3ccccc3)CC2)cc1 | inactive | Active |  |  |  | 
5 | CC(=O)c1ccc(NC(=O)OC[C@H]2OC(=O)N3CCc4c(-c5ccccc5)nnn4C[C@H]23)cc1 | inactive | Active | Active | inactive | -28% | Active
6 | CC(=O)c1ccc(NC(=O)OC[C@@H]2OC(=O)N[C@H]2CN2CCN(c3ccccc3)CC2)cc1 | inactive | Active |  |  |  | 
7 | O=C(Cc1ccccc1)OC[C@@H]1OC(=O)N2CCc3c(-c4ccccc4)nnn3C[C@@H]12 | inactive | Active | Active | inactive | inactive | Active
8 | O=C(Cc1ccccc1)OC[C@H]1OC(=O)N2CCc3c(-c4ccccc4)nnn3C[C@H]12 | inactive | Active | Active | inactive | inactive | inactive
